# From ChEMBL document CHEMBL4351018, “Novel phenanthridin-6(5H)-one derivatives as potent and selective BET bromodomain inhibitors: Rational design, synthesis and biological evaluation” (Eur J Med Chem, 2019)
# How the values were obtained:
# [1] = system: A549; assay: Induction of apoptosis in human A549 cells assessed as viable cells at 3.0 uM incubated for 48 hrs by annexin V-FITC/PI double staining based flow cytometric analysis (reference value: 98.2%); assay type: functional; settings: A549, 48 h, read-out: Activity
# [2] = system: A549; assay: Induction of apoptosis in human A549 cells assessed as necrotic cells at 1.0 uM incubated for 48 hrs by annexin V-FITC/PI double staining based flow cytometric analysis (reference value: 0%); assay type: functional
# [3] = system: A549; assay: Induction of cell cycle arrest in human A549 cells assessed as increase in accumulation at G1 phase incubated for 48 hrs by BrdU/PI staining based flow cytometric analysis; assay type: functional
# Summary of the method: (§1)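 Subconfluent A549 cells exposed 48 h to 0.3–5.0 μM with DMSO vehicle control. Pulse-labelled with 10 μM BrdU for 30 min at 37 °C before harvest. Fixed in 70% ethanol, denatured in 2 M HCl, neutralised, then stained with fluorescein anti-BrdU antibody and propidium iodide. Analysed by flow cytometry with 488 nm excitation.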
# [4] = AUC (0 to t) in Sprague-Dawley rat at 10 mg/kg, po measured for 0.083 to 24 hrs by LC-MS/MS analysis; assay type: ADME, organism-based; set-up: time 0.083-24 hr, dose 10 mg/kg, route oral; settings: in vivo
# [5] = system: A549; assay: Induction of cell cycle arrest in human A549 cells assessed as increase in accumulation at M phase incubated for 48 hrs by BrdU/PI staining based flow cytometric analysis; assay type: functional; summary of the method: as §1
# [6] = AUC (0 to infinity) in Sprague-Dawley rat at 2.5 mg/kg, iv measured for 0.083 to 24 hrs by LC-MS/MS/MS analysis; assay type: ADME, organism-based; set-up: dose 2.5 mg/kg, time infinity, route intravenous; settings: in vivo
# [7] = system: A549; assay: Induction of apoptosis in human A549 cells assessed as necrotic cells at 5.0 uM incubated for 48 hrs by annexin V-FITC/PI double staining based flow cytometric analysis (reference value: 0%); assay type: functional
# [8] = Metabolic stability in human liver microsomes assessed as half life at 1 uM measured for 0.025 to 2 hrs in presence of betaNADPH by LC-MS/MS analysis; assay type: ADME, Microsome
# Summary of the method: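 1 μM compound incubated at 37 °C with human liver microsomes (0.5 mg/mL), 1.7 mM β-NADPH and 3.3 mM MgCl2 in 0.1 M phosphate buffer pH 7.4, with DMSO below 0.1%. Remaining parent measured by LC-MS/MS; half-life from concentration-time regression.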
# [9] = system: A549; assay: Induction of apoptosis in human A549 cells assessed as late apoptotic cells at 0.3 uM incubated for 48 hrs by annexin V-FITC/PI double staining based flow cytometric analysis (reference value: 0.039%); assay type: functional
# [10] = system: A549; assay: Antiproliferative activity against human A549 cells incubated for 48 hrs by MTT assay; assay type: functional, cell-based; settings: A549, 48 h
# Summary of the method: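 Cells kept in DMEM or RPMI 1640 with 10% FBS at 37 °C, 5% CO2. MTT added for 4 h at 37 °C, formazan dissolved in DMSO, OD read at 570 nm. Survival % taken relative to blank and control wells. Triplicate runs; IC50 from curve fit.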
# [11] = AUC (0 to infinity) in Sprague-Dawley rat at 10 mg/kg, po measured for 0.083 to 24 hrs by LC-MS/MS analysis; assay type: ADME, organism-based; set-up: dose 10 mg/kg, route oral, time infinity; settings: in vivo
# [12] = Apparent clearance in Sprague-Dawley rat at 2.5 mg/kg, iv measured for 0.083 to 24 hrs by LC-MS/MS analysis; assay type: ADME, organism-based; settings: in vivo, read-out: CL(app) (converted)
smiles,measurement,setting,value
COc1ccc(Cl)cc1S(=O)(=O)Nc1ccc2[nH]c(=O)c3ccccc3c2c1,viability at 3 µM,[1],24.6%
same,Activity,[2],0.044%
same,Activity,[3],Dose-dependent effect
same,AUC(0-t),[4],566 ng·h/mL
same,Activity,[5],Dose-dependent effect
same,AUC(0-inf),[6],505 ng·h/mL
same,Activity,[7],0.036%
same,half-life at 1 µM,[8],4.17 h
same,Activity,[9],2.63%
same,IC50,[10],750 nM
same,AUC(0-inf),[11],670 ng·h/mL
same,clearance,[12],85.8 mL/min/kg
